Assay type in all cases: functional
Test [1] concerns Saccharomyces cerevisiae. As to the kind of experiment: Antifungal activity against Saccharomyces cerevisiae NCYC 694 after 24 to 72 hrs by microdilution method. The method, boiled down: (§1)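 Broth microdilution MIC in U-bottom 96-well plates. Compound stock made in Sabouraud dextrose broth/DMSO (9:1) and serially diluted with SDB. Fungal suspension (1 × 10^3 CFU/mL) added to give a final inoculum of 0.5 × 10^3 CFU/mL. Plates incubated at 35 °C and read at 24, 48 and 72 h. MIC is the lowest concentration with no visible growth compared with a drug-free control well.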

For test [2], the system named is Candida albicans. As to the kind of experiment: Antifungal activity against Candida albicans ATCC 10231 after 24 to 72 hrs by microdilution method. The method, boiled down:
as §1

In test [3] the test system is Saccharomyces cerevisiae. As to the kind of experiment: Antifungal activity against Saccharomyces cerevisiae ATCC 9763 after 24 to 72 hrs by microdilution method. The method, boiled down:
as §1

The test system of the next test is Aspergillus niger. As to the kind of experiment: Antifungal activity against Aspergillus niger ATCC 16404 after 24 to 72 hrs by microdilution method. The method, boiled down:
as §1

For another test, the system named is Nakaseomyces glabratus. As to the kind of experiment: Antifungal activity against Candida glabrata ATCC 90030 after 24 to 72 hrs by microdilution method. The method, boiled down:
as §1

The test system of test [4] is Saccharomyces cerevisiae. As to the kind of experiment: Ratio of fluconazole MIC to compound MIC for Saccharomyces cerevisiae NCYC 694.
Test [5] has as its system Candida albicans. As to the kind of experiment: Ratio of fluconazole MIC to compound MIC for Candida albicans ATCC 10231.

In brackets after ≈: the same amount, converted by molar mass.

Regarding `O=C1c2ccccc2O[C@@H](c2ccccc2)[C@@H]1n1cncn1` (relative stereo), the MIC in the test on Saccharomyces cerevisiae [1] is greater than 125 µg/mL; against Candida albicans [2] it was 31.3 µg/mL (≈ 107 µM); in the test with Saccharomyces cerevisiae [3] it was 125 µg/mL (≈ 429 µM); with Aspergillus niger, greater than 62.5 µg/mL; with Nakaseomyces glabratus, greater than 62.5 µg/mL.

`O=C1c2ccccc2O[C@@H](c2ccc(Cl)cc2)[C@@H]1n1cncn1` (relative stereo): the MIC against Saccharomyces cerevisiae [1] is greater than 125 µg/mL; against Candida albicans [2] it was 3.9 µg/mL (≈ 12 µM); against Saccharomyces cerevisiae [3], 3.9 µg/mL (≈ 12 µM); in the test on Aspergillus niger, greater than 62.5 µg/mL; against Nakaseomyces glabratus it was greater than 62.5 µg/mL.

On to `O=C1c2ccccc2O[C@@H](c2ccc(F)cc2)[C@@H]1n1cncn1` (relative stereo), for which the MIC is 0.98 µg/mL (≈ 3.17 µM) in the test on Saccharomyces cerevisiae [1]; 3.9 µg/mL (≈ 12.6 µM) with Candida albicans [2]; 3.9 µg/mL (≈ 12.6 µM) in the test with Saccharomyces cerevisiae [3]; greater than 62.5 µg/mL in the test with Aspergillus niger; 31.3 µg/mL (≈ 101 µM) in the test with Nakaseomyces glabratus. For the same compound, the Ratio in the test with Saccharomyces cerevisiae [4] amounted to 16; in the test on Candida albicans [5], 8.

As for `Cc1ccc([C@@H]2Oc3ccccc3C(=O)[C@H]2n2cncn2)cc1` (relative stereo), the MIC in the test on Saccharomyces cerevisiae [1] was greater than 125 µg/mL; against Candida albicans [2] it was greater than 125 µg/mL; against Saccharomyces cerevisiae [3] it was greater than 125 µg/mL; with Aspergillus niger, greater than 62.5 µg/mL; with Nakaseomyces glabratus, greater than 62.5 µg/mL.

`COc1ccc([C@@H]2Oc3ccccc3C(=O)[C@H]2n2cncn2)cc1` (relative stereo): the MIC against Saccharomyces cerevisiae [1] is greater than 125 µg/mL; with Candida albicans [2], greater than 125 µg/mL; with Saccharomyces cerevisiae [3] it was 125 µg/mL (≈ 389 µM); with Aspergillus niger, greater than 62.5 µg/mL; against Nakaseomyces glabratus, greater than 62.5 µg/mL.

On to `O=C1c2ccccc2O[C@@H](c2cccc(Cl)c2)[C@@H]1n1cncn1` (relative stereo), for which the MIC in the test on Saccharomyces cerevisiae [1] is 1.95 µg/mL (≈ 5.99 µM); with Candida albicans [2], 3.9 µg/mL (≈ 12 µM); in the test on Saccharomyces cerevisiae [3], greater than 125 µg/mL; in the test on Aspergillus niger it was greater than 62.5 µg/mL; against Nakaseomyces glabratus it was 62.5 µg/mL (≈ 192 µM). For the same compound, the Ratio in the test on Saccharomyces cerevisiae [4] and with Candida albicans [5] was 8 in each case.

On to `O=C1c2ccccc2O[C@@H](c2cccc(F)c2)[C@@H]1n1cncn1` (relative stereo), for which the MIC against Saccharomyces cerevisiae [1] was greater than 125 µg/mL; against Candida albicans [2] it was 15.6 µg/mL (≈ 50.4 µM); with Saccharomyces cerevisiae [3], 15.6 µg/mL (≈ 50.4 µM); against Aspergillus niger, greater than 62.5 µg/mL; in the test with Nakaseomyces glabratus it was greater than 62.5 µg/mL. Moreover, in the test on Candida albicans [5], the Ratio came to 2.

For the compound `COc1cccc([C@@H]2Oc3ccccc3C(=O)[C@H]2n2cncn2)c1` (relative stereo), the MIC was greater than 125 µg/mL in the test with Saccharomyces cerevisiae [1]; greater than 125 µg/mL against Candida albicans [2]; greater than 125 µg/mL with Saccharomyces cerevisiae [3]; greater than 62.5 µg/mL in the test with Aspergillus niger; greater than 62.5 µg/mL in the test with Nakaseomyces glabratus.

In the case of `O=C1c2ccccc2O[C@@H](c2ccccc2Cl)[C@@H]1n1cncn1.O=[N+]([O-])O` (relative stereo), the MIC in the test with Saccharomyces cerevisiae [1] was greater than 125 µg/mL; in the test on Candida albicans [2], greater than 125 µg/mL; against Saccharomyces cerevisiae [3], 125 µg/mL; in the test with Aspergillus niger, greater than 62.5 µg/mL; in the test on Nakaseomyces glabratus, greater than 62.5 µg/mL.

Consider `COc1ccccc1[C@@H]1Oc2ccccc2C(=O)[C@H]1n1cncn1.O=[N+]([O-])O` (relative stereo), for which the MIC with Saccharomyces cerevisiae [1] was greater than 125 µg/mL; in the test on Candida albicans [2], greater than 125 µg/mL; with Saccharomyces cerevisiae [3] it was greater than 125 µg/mL; against Aspergillus niger it was greater than 62.5 µg/mL; with Nakaseomyces glabratus it was greater than 62.5 µg/mL.

For `O=C1c2ccccc2O[C@@H](c2ccc(Cl)cc2Cl)[C@@H]1n1cncn1` (relative stereo), the MIC against Saccharomyces cerevisiae [1] was 31.3 µg/mL (≈ 86.9 µM); in the test with Candida albicans [2], 125 µg/mL (≈ 347 µM); against Saccharomyces cerevisiae [3] it was 31.3 µg/mL (≈ 86.9 µM); against Aspergillus niger, greater than 62.5 µg/mL; against Nakaseomyces glabratus, greater than 62.5 µg/mL.

In the case of `O/N=C1\c2ccccc2O[C@@H](c2ccccc2)[C@@H]1n1cncn1` (relative stereo), the MIC was greater than 125 µg/mL with Saccharomyces cerevisiae [1]; greater than 125 µg/mL against Candida albicans [2]; 125 µg/mL (≈ 408 µM) with Saccharomyces cerevisiae [3]; greater than 62.5 µg/mL in the test on Aspergillus niger; greater than 62.5 µg/mL against Nakaseomyces glabratus.

On to `O/N=C1\c2ccccc2O[C@@H](c2ccc(Cl)cc2Cl)[C@@H]1n1cncn1` (relative stereo), for which the MIC against Saccharomyces cerevisiae [1] was greater than 125 µg/mL; against Candida albicans [2] it was greater than 125 µg/mL; in the test on Saccharomyces cerevisiae [3], 62.5 µg/mL (≈ 167 µM); against Aspergillus niger, greater than 62.5 µg/mL; against Nakaseomyces glabratus it was greater than 62.5 µg/mL.

For `OC(Cn1cncn1)(Cn1cncn1)c1ccc(F)cc1F` [FLUCONAZOLE], the MIC against Saccharomyces cerevisiae [1] was 15.6 µg/mL (≈ 50.9 µM); against Candida albicans [2] it was 31.3 µg/mL (≈ 102 µM); against Saccharomyces cerevisiae [3] it was 15.6 µg/mL (≈ 50.9 µM); in the test on Aspergillus niger, greater than 125 µg/mL; in the test on Nakaseomyces glabratus it was 31.3 µg/mL (≈ 102 µM).

For `CC(=O)N1CCN(c2ccc(OCC3COC(Cn4ccnc4)(c4ccc(Cl)cc4Cl)O3)cc2)CC1` (stereo unspecified) [KETOCONAZOLE], the MIC in the test on Aspergillus niger amounted to 15.6 µg/mL (≈ 29.4 µM).

The record behind these values is ChEMBL document CHEMBL2407001, “Synthesis, in vitro antifungal activity and in silico study of 3-(1,2,4-triazol-1-yl)flavanones” (2013).
